Calls of active or inactive are those of the source. The calls are words filed in the database; no cut-off is given here.
Key:
[1] = molecular target: T1, Human immunodeficiency virus type 1 reverse transcriptase (Human immunodeficiency virus 1, UniProt Q72547); assay: Inhibition of RNase H activity of full length recombinant HIV1 reverse transcriptase assessed as reduction in DNA 3'-end cleavage using HTS2 substrate
How it was run: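 Recombinant p66/p51 RT heterodimer. Fluorescent RNA/DNA duplex substrate HTS-2 reports DNA 3′-end-directed (polymerase-dependent) cleavage. IC50 is the mean of at least three independent experiments.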

[2] = molecular target: T1, Human immunodeficiency virus type 1 reverse transcriptase; assay: Inhibition of RNase H activity of full length recombinant HIV1 reverse transcriptase assessed as reduction in nonspecific internal cleavage using HTS1 substrate
How it was run: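 Recombinant p66/p51 RT heterodimer. Fluorescent RNA/DNA duplex substrate HTS-1 measures internal cleavage. IC50 is the mean of at least three independent experiments.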

[3] = molecular target: T1, Human immunodeficiency virus type 1 reverse transcriptase; assay: Inhibition of polymerase activity of HIV1 reverse transcriptase using poly(rA)-oligo(dT)16 and [3H]-TTP incubated for 20 mins by liquid scintillation spectrometry
How it was run: (§1)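 Reaction mix: 10 µM [3H]-TTP, 40 nM poly(rA)-oligo(dT)16, 50 mM Tris-HCl pH 7.4 (37°C), 60 mM KCl, 5 mM MgCl2. Started with 10 nM RT; 20 min at 37°C. Quenched in ice-cold 10% TCA with 20 mM sodium pyrophosphate, then glass-fibre filtered and washed with TCA and ethanol. Label incorporation read by liquid scintillation.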

[4] = molecular target: Human immunodeficiency virus type 1 integrase (Human immunodeficiency virus 1, UniProt Q7ZJM1); assay: Inhibition of HIV integrase pre-incubated for 10 mins before addition of oligo-5'-biotin ATGTGGAAAATCTCTAGCA annealed with ACTGCTAGAGATTTTCCACAT 3'-Cy5) substrate
[5] = molecular target: T1, Human immunodeficiency virus type 1 reverse transcriptase; assay: Inhibition of RNase H activity of full length recombinant HIV1 reverse transcriptase assessed as reduction in RNA 5'-end directed cleavage using HTS3 substrate
[6] = molecular target: T1, Human immunodeficiency virus type 1 reverse transcriptase; assay: Inhibition of re-constituted HIV1 reverse transcriptase RNase H domain fragment
How it was run: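 Secondary check using a catalytically active, isolated HIV RNase H domain fragment (reconstituted) with duplex substrate HTS-1.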

[7] = Toxicity against human HeLa P4/R5 cells; assay type: cell-based
[8] = system: Human immunodeficiency virus 1; assay: Antiviral activity against HIV1 infected in human HeLa P4/R5 cells assessed as reduction in viral growth pre-incubated with cells for 16 hrs followed by additional 48 hrs incubation by fluorescence-based beta-galactosidase detection assay; assay type: functional, organism-based
How it was run: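 P4R5 HeLa indicator cells (CD4, CXCR4, CCR5; HIV LTR-driven β-galactosidase reporter), 5×10^3 cells/well in DMEM/10% FBS with puromycin 0.5 µg/ml. Drug added 16 h before HIV exposure, then 48 h further incubation. Infection read by fluorescence-based β-galactosidase detection.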

[9] = molecular target: Human immunodeficiency virus type 1 reverse transcriptase (Human immunodeficiency virus 1) (UniProt Q72547); assay: Inhibition of RNase H activity of full length recombinant HIV1 reverse transcriptase assessed as reduction in RNA 5'-end directed cleavage up to 25 uM using HTS3 substrate
[10] = molecular target: Human immunodeficiency virus type 1 reverse transcriptase (Human immunodeficiency virus 1) (UniProt Q72547); assay: Inhibition of HIV1 polymerase activity of reverse transcriptase using poly(rA)-oligo(dT)16 and [3H]-TTP up to 25 uM incubated for 20 mins by liquid scintillation spectrometry; how it was run: as §1
[11] = molecular target: Human immunodeficiency virus type 1 reverse transcriptase (Human immunodeficiency virus 1) (UniProt Q72547); settings: up to 25 µM
[12] = molecular target: Human immunodeficiency virus type 1 reverse transcriptase (Human immunodeficiency virus 1) (UniProt Q72547); assay: Inhibition of re-constituted HIV1 reverse transcriptase RNase H domain fragment up to 25 uM
How it was run: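 Secondary check using a catalytically active, isolated HIV RNase H domain fragment (reconstituted) with duplex substrate HTS-1. […] Upper test concentration 25 µM.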

[13] = molecular target: Human immunodeficiency virus type 1 reverse transcriptase (Human immunodeficiency virus 1) (UniProt Q72547); assay: Inhibition of RNase H activity of full length recombinant HIV1 reverse transcriptase assessed as reduction in nonspecific internal cleavage up to 25 uM using HTS1 substrate

Sequence of Human immunodeficiency virus type 1 integrase (Q7ZJM1 whole entry): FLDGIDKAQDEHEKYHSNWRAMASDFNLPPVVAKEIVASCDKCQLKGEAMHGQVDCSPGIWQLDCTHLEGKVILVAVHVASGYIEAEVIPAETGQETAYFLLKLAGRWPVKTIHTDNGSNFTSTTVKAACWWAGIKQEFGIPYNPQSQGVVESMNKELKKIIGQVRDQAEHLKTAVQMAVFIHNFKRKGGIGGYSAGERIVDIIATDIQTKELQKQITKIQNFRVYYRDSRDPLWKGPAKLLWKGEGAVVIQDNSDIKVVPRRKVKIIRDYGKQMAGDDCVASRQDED

| SMILES | IC50 ([1]; read-out: IC50) [µM] | IC50 ([2]; read-out: IC50) [µM] | IC50 ([3]; read-out: IC50) [µM] | IC50 [4] [µM] | IC50 ([5]; read-out: IC50) [µM] | IC50 ([6]; read-out: IC50) [µM] | CC50 [7] [µM] | IC50 [3] | further results |
| --- | --- | --- | --- | --- | --- | --- | --- | --- | --- |
| COc1cc(OC)cc(-c2ccc(Nc3cc(=O)n(O)c(=O)[nH]3)cc2)c1 | 0.32 | 0.19 | 0.34 | 35 | 0.25 |  |  |  |  |
| COc1ccc(-c2cccc(Nc3cc(=O)n(O)c(=O)[nH]3)c2)c(OC)c1 | 0.54 | 0.31 | 3.2 | 1.2 | 2.4 |  |  |  |  |
| O=c1cc(Nc2cccc(-c3ccc(F)cc3)c2)[nH]c(=O)n1O | 0.3 | 0.2 | 6.6 | > 100 | 0.3 | 0.15 | > 25 |  | Activity [8]: inactive |
| COc1ccc(-c2cccc(Nc3cc(=O)n(O)c(=O)[nH]3)c2)cc1 | 0.3 | 0.2 | 6.3 | > 100 | 0.4 | 0.1 | > 25 |  | Activity [8]: inactive |
| Cn1c(Oc2cccc(-c3cccc(O)c3)c2)cc(=O)n(O)c1=O | 12 | 0.9 |  | 7.1 | 4.3 |  |  | Not Active |  |
| COc1cccc(-c2ccc(Nc3cc(=O)n(O)c(=O)[nH]3)cc2)c1 |  |  |  |  |  |  | > 25 |  | Activity [8]: inactive |
| Cn1c(Oc2ccccc2-c2ccccc2)cc(=O)n(O)c1=O |  |  |  |  |  |  |  | Not Active | IC50 [1]: Not Active; inhibition [9]: inactive; inhibition [10]: inactive; IC50 [5]: Not Active; inhibition [11]: inactive |
| Cc1ccc(-c2cccc(Nc3cc(=O)n(O)c(=O)[nH]3)c2)cc1 | 0.45 | 0.38 | 3.1 | 44 | 0.44 |  |  |  |  |
| Cn1c(Nc2ccc(-c3cccc(C#N)c3)cc2)cc(=O)n(O)c1=O | 3.7 | 1.2 |  | 30 | 3.3 | 0.9 | 25 | Not Active |  |
| Cc1ccc(-c2ccc(Nc3cc(=O)n(O)c(=O)[nH]3)cc2)cc1 | 0.7 | 0.4 | 5.7 | 93 | 0.5 | 0.4 | > 25 |  | Activity [8]: inactive |
| Cn1c(Nc2cccc(C3CCOC3)c2)cc(=O)n(O)c1=O (centres undefined) |  |  |  |  |  |  | > 25 | Not Active | IC50 [6]: Not Active; IC50 [1]: Not Active; inhibition [9]: inactive; inhibition [12]: inactive; IC50 [2]: Not Active; inhibition [10]: inactive; inhibition [13]: inactive; IC50 [5]: Not Active; inhibition [11]: inactive |
| COc1cccc(-c2cccc(Nc3cc(=O)n(O)c(=O)n3C)c2)c1 | 3.5 | 0.6 |  | 4.6 | 4.3 | 1.7 | 10 | Not Active |  |
| Cn1c(Nc2cccc(-c3ccccc3)c2)cc(=O)n(O)c1=O | 3.5 | 0.85 |  | 2.2 | 3.4 |  |  | Not Active |  |
| COc1cccc(OC)c1-c1cccc(Nc2cc(=O)n(O)c(=O)[nH]2)c1 | 0.7 | 0.51 | 1.7 | 1.3 | 0.47 |  |  |  |  |
| Cn1c(Nc2cccc(-c3cccc(C#N)c3)c2)cc(=O)n(O)c1=O | 3.2 | 1.1 | 5 | 7.1 | 4.1 | 1 | > 25 |  |  |
| Cc1noc(C)c1-c1ccc(Nc2cc(=O)n(O)c(=O)n2C)cc1 | 4.4 | 1.6 |  | 25 | 3.8 |  |  | Not Active |  |
| COc1ccc(-c2ccc(Nc3cc(=O)n(O)c(=O)n3C)cc2)cc1 | 6.6 |  |  | 4.4 | 5 | 0.9 | 5 | Not Active |  |
| COc1ccc(-c2ccccc2Oc2cc(=O)n(O)c(=O)n2C)cc1 |  | 2.3 |  | 1 | 22 | 6.4 | 6 | Not Active | IC50 [1]: Not Active |
| Cn1c(Oc2ccc(-c3ccc(O)cc3)cc2)cc(=O)n(O)c1=O | 15 | 2.2 |  | 12 | 11 |  |  | Not Active |  |
| COc1cccc(-c2ccc(Oc3cc(=O)n(O)c(=O)n3C)cc2)c1 | 16 | 2 |  |  | 16 | 5.1 | 6 | Not Active | inhibition [10]: inactive |
